# Measured values gathered from unrelated publications.
# Each line is one published result; the experiments were not run side by side.
# Hypoxanthine-guanine-xanthine phosphoribosyltransferase: Hypoxanthine-guanine-xanthine phosphoribosyltransferase (Plasmodium falciparum, UniProt P20035)
# HRH3: Histamine H3 receptor (HRH3, Homo sapiens, UniProt Q9Y5N1)
# SLC10A2: Ileal sodium/bile acid cotransporter (SLC10A2, Homo sapiens, UniProt Q12908)
# DRD5: D(1B) dopamine receptor (DRD5, Homo sapiens, UniProt P21918)
# WDR5: WD repeat-containing protein 5 (WDR5, Homo sapiens, UniProt P61964)
# CYP1B1: Cytochrome P450 1B1 (CYP1B1, Homo sapiens, UniProt Q16678)
SMILES,target,test,setting,Ki [µM]
O=c1c(O)c(NCC[C@@H](CO)NCc2c[nH]c3c(O)ncnc23)c1=O,Hypoxanthine-guanine-xanthine phosphoribosyltransferase,"enzyme activity, inhibitor",pH 7.4,> 20
CCCc1ccc(OCCCCCN2CCC(C)CC2)cc1,HRH3,"ligand displacement, radioligand",cell membranes,0.156
C[C@H]1[C@H](NC(=O)/C(=N\OC(C)(C)C(=O)O)c2csc(N)n2)C(=O)N1S(=O)(=O)O,SLC10A2,"transporter uptake, inhibitor",,1850
CCCNc1nc2ccccc2n1Cc1ccc(Cl)cc1,DRD5,"cell-free assay, radioligand",,5.66
CCOC(=O)C1=C(COCCN)NC(C)=C(C(=O)OC)C1c1ccccc1Cl (centres unmarked),SLC10A2,"transporter uptake, inhibitor",,< 100
COc1ccc2c(c1)C(=O)N(CCCN1CCN(c3ccccc3OC)CC1)C2,DRD5,"ligand displacement, radioligand",,8.29
O=C1CN(C[C@@H](CO)NCc2c[nH]c3c(O)ncnc23)S(=O)(=O)N1,Hypoxanthine-guanine-xanthine phosphoribosyltransferase,"enzyme activity, inhibitor",pH 7.4,> 20
CN(C(=O)[C@@H]1Cc2ccccc2CN1C(=O)c1ccc(Cl)s1)c1ccc(N2CCCCC2=O)cc1,"Coagulation factor X (F10, Homo sapiens, UniProt P00742)","enzyme activity, inhibitor, absorbance",,28
O=C1CCCc2cc(OCCCN3CCCCC3)ccc21,HRH3,"ligand displacement, radioligand",cell membranes,0.068
O=C1CN(CC[C@@H](CO)NCc2c[nH]c3c(O)ncnc23)S(=O)(=O)N1,Hypoxanthine-guanine-xanthine phosphoribosyltransferase,"enzyme activity, inhibitor",pH 7.4,> 20
CCCc1ccc(OCCCCCN2CCCC(C)C2)cc1 (centres unmarked),HRH3,"ligand displacement, radioligand",cell membranes,0.0384
CCCCN1CCC(COC(=O)c2ccc(N)c(OCF)c2)CC1,DRD5,"cell-free assay, radioligand",,> 10
O=C(NCc1cc(Cl)cc(Cl)c1)c1cccc(Cn2ccnc2)c1,WDR5,"ligand displacement, TR-FRET",,> 0.033
C#Cc1cccc2oc(-c3ccccc3)cc(=O)c12,CYP1B1,"enzyme activity, inhibitor, fluorescence","6 min, pH 7.6",0.21
CN(C)c1ccc(/C=C/C=C2\CCc3ccc(OCCCN4CCCCC4)cc3C2=O)cc1,HRH3,"ligand displacement, radioligand",cell membranes,0.101
COc1cc(CNC(=O)c2cccc(CNC3=NCCN3)c2F)cc(OC)c1,WDR5,"ligand displacement, FP",,1.23
O=C1c2ccccc2CCCN1CCCCN1CCN(c2ccccn2)CC1,DRD5,"ligand displacement, radioligand",,> 10
CN1CCN(CC/C=C2/c3ccccc3Sc3ccc(S(=O)(=O)N(C)C)cc32)CC1,SLC10A2,"transporter uptake, inhibitor",,808
CC(C)=CCc1c(O)cc(O)c2c1O[C@H](c1ccc(O)cc1)CC2=O,CYP1B1,"enzyme activity, inhibitor, fluorescence","15 min, pH 7.4",0.17
Cc1nc(F)ccc1-c1cc(C(=O)NCc2ccc(Cl)c(Cl)c2)ccc1Cn1ccn(C)c1=N,WDR5,"ligand displacement, FP",,> 5
NS(=O)(=O)c1cc2c(cc1Cl)NC(C(Cl)Cl)NS2(=O)=O (centres unmarked),SLC10A2,"transporter uptake, inhibitor",,377
O=c1c(O)c(NC[C@@H](CO)NCc2c[nH]c3c(O)ncnc23)c1=O,Hypoxanthine-guanine-xanthine phosphoribosyltransferase,"enzyme activity, inhibitor",pH 7.4,> 20
CCCCNc1cc(C(=O)O)cc(S(N)(=O)=O)c1Oc1ccccc1,SLC10A2,"transporter uptake, inhibitor",,225
CN1CCN(CCCOc2ccc(Nc3nccc(N4CCN(C)CC4)n3)cc2)CC1,HRH3,"ligand displacement, radioligand",cell membranes,0.646
CC(C(=O)O)c1cccc(C(=O)c2ccccc2)c1 (centres unmarked),SLC10A2,"transporter uptake, inhibitor",,178
CCOc1c(O)cc(Br)c2c1CN1CCc3cc(OCC(F)F)c(O)cc3[C@@H]1C2,DRD5,"cell-free assay, radioligand",,0.082
O=c1cc([C@@H](CO)NCc2c[nH]c3c(O)ncnc23)o[nH]1,Hypoxanthine-guanine-xanthine phosphoribosyltransferase,"enzyme activity, inhibitor",pH 7.4,> 20
CCc1ccc(OCCCCCCN2CCCC(C)C2)cc1 (centres unmarked),HRH3,"ligand displacement, radioligand",cell membranes,0.0741
O=C1CCCc2ccc(OCc3ccc(OCCCN4CCCCC4)cc3)cc21,HRH3,"ligand displacement, radioligand",cell membranes,0.017
O=C1c2ccccc2CCN1CCCCN1CCN(c2cccc(Cl)c2Cl)CC1,DRD5,"ligand displacement, radioligand",,2.38
COC(=O)C1=C(C)NC(C)=C(C(=O)OC(C)C)C1c1cccc2nonc12 (centres unmarked),SLC10A2,"transporter uptake, inhibitor",,19.4
C#Cc1cccc(-c2cc(=O)c3ccccc3o2)c1,CYP1B1,"enzyme activity, inhibitor, fluorescence","6 min, pH 7.6",0.16
COc1cc(O)c(CC=C(C)C)c2c1C(=O)CC(c1ccc(O)cc1)O2 (centres unmarked),CYP1B1,"enzyme activity, inhibitor, fluorescence","15 min, pH 7.4",0.54
CN(C)c1ccc(/C=C/C=C2\CCc3cc(OCCCN4CCCCC4)ccc3C2=O)cc1,HRH3,"ligand displacement, radioligand",cell membranes,0.094
CCc1ccc(CCOc2ccc(CC3SC(=O)NC3=O)cc2)nc1 (centres unmarked),SLC10A2,"transporter uptake, inhibitor",,< 100
COc1ccc(C2=NN(C(C)C)C(=O)C3CC=CCC23)cc1-c1ccc(C(=O)N2CCC[C@@H]2C(N)=O)cc1 (mixture of isomers),"Class 1 phosphodiesterase PDEB1 (PDEB1, Trypanosoma brucei, UniProt Q8WQX9)","enzyme activity, inhibitor",,0.631
CCOC(=O)[C@](CC)(CCCS(=O)(=O)CCOCCOCCNC(=O)OC(C)(C)C)NC(=O)c1ccc(C2CC2)c(Cc2ccc(F)cc2)n1,"Cannabinoid receptor 2 (CNR2, Homo sapiens, UniProt P34972)","ligand displacement, radioligand",cell membranes,0.045
C#Cc1ccc2c(=O)cc(-c3ccccc3)oc2c1,CYP1B1,"enzyme activity, inhibitor, fluorescence","6 min, pH 7.6",0.42
